The test system of data set [1] is Leishmania major. In words: Antileishmanial activity Leishmania major V121 amastigotes infected in mouse bone marrow-derived macrophage assessed as inhibition of parasite proliferation after 48 hrs by Giemsa staining. The format is functional, organism-based. The method, boiled down:
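Intracellular proliferation format in mouse bone marrow-derived macrophages, with amastigotes used for infection. Infected cells on duplicate coverslips exposed to compound for 48 h, then washed, methanol-fixed and Giemsa-stained. Percentage of infected cells counted microscopically.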

Data set [2] deals with Leishmania major. In words: Antileishmanial activity Leishmania major V121 amastigotes. In kind it is functional, organism-based. The method, boiled down: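 Ex vivo amastigotes purified from lesions of L. major-infected CBA nu/nu mice, resuspended in M199. Exposed 24 h to 2-fold dilutions from 100 μM to 49 nM. 10^6 parasites per well, in duplicate. Viability by CellTiter blue, read at 550 nm with 630 nm reference. IC50 against nontreated controls.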

Data set [3] can be described thus: Inhibition of Leishmania major recombinant GDP-mannose pyrophosphorylase expressed in Escherichia coli […] by fluorescence assay. Put shortly:
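Recombinant His6-tagged L. major GDP-MP, expressed in E. coli BL21(DE3)pLysS and purified on Talon resin. Buffer: 25 mM Tris-HCl pH 7.5, 4 mM MgCl2, 150 mM NaCl, 0.02% Tween 20, 0.4 mg/ml OVA. Final 5 μM M-1-P and 1.3 μM GTP, with inorganic pyrophosphatase coupling. Pi detected by MDCC phosphate sensor, Ex430/Em480, read each minute for 10 min.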

A short description of data set [4]: Cytotoxicity against HFF by Cell titer blue assay. In kind it is cell-based. To be noted: human, HFF cells. The method, boiled down:
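Primary human foreskin fibroblasts grown in DMEM with 10% HI-FBS, 37°C, 5% CO2. Compound toxicity measured by CellTiter blue viability, concentrations up to 100 μM.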
For orientation: The colour change of resazurin is a common sign of viable cells or microbes.

For data set [5], the system named is Leishmania major. In words: Antileishmanial activity Leishmania major V121 promastigotes infected in mouse bone marrow-derived macrophage assessed as mild inhibition of cell invasion at 30 uM after 48 hrs by microscopy. In kind it is functional, organism-based.
For data set [6], the system named is Leishmania major. As to the kind of experiment: Antileishmanial activity Leishmania major V121 amastigotes infected in mouse bone marrow-derived macrophage assessed as complete inhibition of cell invasion at 30 uM after 48 hrs by microscopy. The format is functional, organism-based.
The subject of data set [7] is Leishmania major. In words: Antileishmanial activity Leishmania major V121 amastigotes isolated from infected […] CBA nu/nu after 48 hrs by microscopy. In kind it is functional, organism-based.
Data set [8] concerns Leishmania major. In words: Antileishmanial activity Leishmania major V121 amastigotes isolated from infected […] CBA nu/nu at 10 to 40 uM after 48 hrs by microscopy. The format is functional, organism-based.
The subject of data set [9] is Leishmania major. In words: Antileishmanial activity Leishmania major V121 promastigotes infected in mouse bone marrow-derived macrophage assessed as complete inhibition of cell invasion at 30 uM after 48 hrs by microscopy. The format is functional, organism-based.
Data set [10] has as its system Leishmania major. In words: Antileishmanial activity Leishmania major V121 promastigotes infected in mouse bone marrow-derived macrophage assessed as inhibition of cell invasion after 48 hrs by microscopy. The format is functional, organism-based.
Data set [11] deals with Leishmania major. In words: Antileishmanial activity Leishmania major V121 amastigotes infected in mouse bone marrow-derived macrophage assessed as mild inhibition of cell invasion at 30 uM after 48 hrs by microscopy. The format is functional, organism-based.
The subject of data set [12] is Leishmania major. As to the kind of experiment: Antileishmanial activity Leishmania major V121 amastigotes infected in mouse bone marrow-derived macrophage assessed as inhibition of cell invasion after 48 hrs by microscopy. In kind it is functional, organism-based.
A short description of data set [13]: Cytotoxicity against mouse bone marrow-derived macrophages at 30 uM after 48 hrs by Cell titer blue assay. In kind it is cell-based. To be noted: macrophage.
For data set [14], the system named is Leishmania major. In words: Antileishmanial activity Leishmania major V121 amastigotes isolated from infected […] CBA nu/nu at 10 to 30 uM after 48 hrs by microscopy. The format is functional, organism-based.
The test system of data set [15] is Leishmania major. In words: Antileishmanial activity Leishmania major V121 promastigotes infected in mouse bone marrow-derived macrophage assessed as inhibition of cell invasion at 10 uM after 48 hrs by microscopy. In kind it is functional, organism-based.

Data on 26 molecules can be found in ChEMBL document CHEMBL1255431, “Inhibitors of Leishmania GDP-mannose pyrophosphorylase identified by high-throughput screening of small-molecule chemical library” (Antimicrob Agents Chemother, 2010).

Activity calls are given as the source filed them. The rule behind the calls is not given here. Some results are limits rather than exact numbers.

Broadly, the IC50 is the midpoint of a concentration-inhibition curve. By CC50 is commonly meant the concentration that lowers cell viability or growth by half. Low values mean harm at low concentration, high ones better tolerance by the cells. On to `Cc1ccc2c(n1)[nH]c1ccccc12`, for which the values for the IC50 in data set [1], in [2] and in [3] were over 30 µM, 96.8 µM and 5.53 µM, respectively. In [4], this molecule had a CC50 of over 100 µM. In [5], the inhibition result is “Active”.

Turning to `c1ccc2c(-c3cnc4n3CCS4)c[nH]c2c1`, the IC50 was over 30 µM in data set [1], 78 µM in data set [2] and 0.49 µM in [3]. The molecule further returned a CC50 in data set [4] of over 100 µM. For the same molecule, the inhibition entry in data set [6] and in [5] was “Active” in each case.

In the case of `CCOC(=O)C/C(=N/O)c1nnn[nH]1`, the IC50 in data set [2] is over 100 µM; in data set [3], 7.28 µM. Also, the inhibition result in data set [5] was “Active”.

For `Fc1cccc(Cl)c1Cc1nn2c(-c3ccccc3)nnc2s1`, the figures for the IC50 in [2] and in [3] were over 100 µM and 2.98 µM, respectively. Besides, the inhibition entry in [5] is “Active”.

`Cc1ccc(N2NC(=O)/C(=C/c3cc4c(cc3Cl)OCO4)C2=O)cc1C`: the figures for the IC50 in data set [1], in data set [2] and in [3] were over 30 µM, 25.1 µM and 5.75 µM, respectively. The molecule also yielded a 50% cytotoxic concentration (CC50) in [4] of over 100 µM. Besides, the inhibition entry in data set [5] is “Active”.

As for `CC(C)(C)c1ccc(CN2CCN(c3ccnc4cc(Cl)ccc34)CC2)cc1`, the IC50 came to 21.9 µM in [1], 62.3 µM in [2] and 0.58 µM in data set [3]. The inhibition result in [1], in data set [10] and in data set [12] was “Dose-dependent effect” each time. For the same molecule, the result in data set [7] and in data set [8] was Active. In data set [4], this molecule yielded a CC50 of over 100 µM. For the same molecule, the inhibition result in data set [9] and in data set [11] was “Active” each time.

For `CN(C)Cc1c(O)ccc2c(=O)c(-c3cnn(-c4ccccc4)c3)coc12`, the IC50 in [1] was over 30 µM; in data set [2], 73.4 µM; in data set [3], 4.12 µM. Besides, the CC50 in [4] was over 100 µM. For the same molecule, the inhibition result in [5] is “Active”.

For `Cc1ccccc1Cc1nnc2sc(-c3ccc(Cl)cc3)nn12`, the results for the IC50 in [2] and in data set [3] were over 100 µM and 1.09 µM, respectively. For the same molecule, the inhibition entry in data set [5] is “Active”.

Turning to `CCCc1cc(-c2nn3c(-c4ccccc4)nnc3s2)n(CC)n1`, the figures for the IC50 in data set [2] and in data set [3] were over 100 µM and 1.26 µM, respectively. Besides, the inhibition result in [5] is “Active”.

Turning to `Cc1cc(C)nc(SCc2nn3c(-c4ccccc4)nnc3s2)n1`, the IC50 in data set [2] is over 100 µM; in data set [3], 3.95 µM. Moreover, the inhibition entry in [5] is “Active”.

Regarding `CCn1nc(C)cc1-c1nnc2sc(-c3ccc(C)cc3)nn12`, the figures for the IC50 in data set [2] and in [3] were 88.9 µM and 1.37 µM, respectively. The CC50 in [4] was over 100 µM. The Activity result in data set [13] is given as “Toxic”. Also, in [5], the inhibition result was “Active”.

In the case of `COc1ccc2c(=O)c(C(=O)O)csc2c1`, the IC50 in data set [2] is over 100 µM; in data set [3], 8.25 µM. In addition, the inhibition result in data set [5] was “Active”.

On to `CCn1nc(C)cc1-c1nnc2sc(Cc3c(F)cccc3Cl)nn12`, for which the IC50 in data set [2] is over 100 µM; in [3], 1.05 µM. Besides, the inhibition result in data set [5] was “Active”.

As for `CCc1nnc(N2C(=O)C3C4C=CC(C4)C3C2=O)s1` (stereo not given), the IC50 in data set [2] is over 100 µM; in data set [3] it was 3.53 µM. Also, the inhibition entry in data set [5] was “Active”.

Regarding `Clc1ccc(C2=NN3C(c4ccccc4)=NNC3S2)c(Cl)c1` (stereo not given), the IC50 in data set [2] was over 100 µM; in data set [3], 2.93 µM. Further, the inhibition entry in data set [5] is “Active”.

Consider `Cc1ccc(C(=O)N2CCN(c3ccnc4cc(Cl)ccc34)CC2)cc1`, for which the IC50 was over 30 µM in [1] and 70.6 µM in data set [2]. For the same molecule, the result in data set [14] was Active. Further, the inhibition entry in data set [15] is “inactive”. In addition, the inhibition result in data set [10] and in [12] was “Dose-dependent effect” each time. In data set [5], the inhibition result is “Active”.

For `Clc1ccc2c(N3CCN(Cc4ccc(-c5ccccc5)cc4)CC3)ccnc2c1`, the IC50 in data set [1] came to 11.7 µM; in data set [2], 32.6 µM; in data set [10] (V121, 48 h), 17.6 µM. The CC50 in data set [4] was over 100 µM. Besides, the inhibition result in [5] was “Active”.

With `COc1ccc(CCC2=Nc3ccccc3S(=O)(=O)N2)cc1`, the IC50 in data set [3] amounted to 5.31 µM. The inhibition entry in data set [5] was “Active”.

Take `COc1ccc(-c2nnc3sc(-c4ccc(F)cc4)nn23)cc1`: the IC50 in [2] is over 100 µM; in data set [3] it was 4.45 µM. Besides, in [5], the inhibition entry is “Active”.

On to `COC(=O)c1c(O)c(C#N)c2n(c1=O)CCc1cc(OC)c(OC)cc1-2`, for which the values for the IC50 in data set [1], in [2] and in data set [3] were over 30 µM, 52.6 µM and 2.44 µM, respectively. The CC50 in data set [4] was over 100 µM. Moreover, the inhibition result in data set [6] and in [5] was “Active” each time.

`Clc1ccc2c(N3CCN(Cc4ccccc4)CC3)ccnc2c1`: the values for the IC50 in data set [1] and in data set [2] were over 30 µM and 62.2 µM, respectively. The result in [14] was Active. In addition, the inhibition entry in [10] and in [12] was “Dose-dependent effect” in each case. Also, in data set [5], the inhibition entry was “Active”.

Molecule `CN1CCN(c2ccnc3cc(Cl)ccc23)CC1` had an IC50 in data set [2] of over 100 µM. Besides, in data set [5], the inhibition result was “Active”.

Consider `COc1ccc(-c2csc3c2C2=NCCN2C=N3)cc1OC`, for which the IC50 in data set [2] was over 100 µM; in data set [3], 7.54 µM. Moreover, the inhibition entry in [5] was “Active”.

For the molecule `Cc1ccc(/C=C2/C(=O)NN(c3ccc(F)cc3)C2=O)o1`, the IC50 in data set [1] is over 30 µM; in [2] it was 90.7 µM; in data set [3] it was 10.7 µM. In data set [4], this molecule registered a CC50 of over 100 µM. Moreover, in data set [5], the inhibition result was “Active”.

`Cc1ccc2[nH]c(CCC3CCCCC3)nc2c1`: the values for the IC50 in data set [2] and in data set [3] were 23.7 µM and 1.56 µM, respectively. In data set [4], this molecule gave a CC50 of over 100 µM. In addition, the Activity result in [13] is recorded as “Toxic”. Moreover, the inhibition result in data set [5] is “Active”.

Turning to `C[C@@H]1[C@H](O)[C@@H](C)/C=C/C=C/C=C/C=C/C=C/C=C/C=C/[C@H](O[C@@H]2O[C@H](C)[C@@H](O)[C@H](N)[C@@H]2O)C[C@@H]2O[C@](O)(C[C@@H](O)C[C@@H](O)[C@H](O)CC[C@@H](O)C[C@@H](O)CC(=O)O[C@H]1C)C[C@H](O)[C@H]2C(=O)O` [AMPHOTERICIN B], the IC50 in data set [1] is 0.5 µM; in data set [2], 1.6 µM.
